Results on two compounds are retold here after ChEMBL document CHEMBL5226332, “Amino-Substituted 3-Aryl- and 3-Heteroarylquinolines as Potential Antileishmanial Agents” (J Med Chem, 2021).

Holding throughout (format): ADME, organism-based
What all share (conditions): in vivo

Data set [1] in a line: AUC in BALB/c mouse at 10 mg/kg, iv measured after 24 hrs by LC/MS analysis. Details: dose 10 mg/kg, time 24 hrs, route iv. Put shortly:
(§1)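 Mice given one 10 mg/kg dose by IV, oral or IP route; parent and monomethyl metabolite measured in plasma. Oral dose given in 10/10/40/39 EtOH/PG/PEG400/PBS (pH 7.4) plus 1% w/v HβCD. Vd is steady-state for IV and apparent for the other routes.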

Data set [2] is described as follows: Cmax in BALB/c mouse at 10 mg/kg, iv measured after 24 hrs by LC/MS analysis. Details: time 24 hrs, dose 10 mg/kg, route iv. The gist of the method:
as §1

The nature of data set [3]: Volume of distribution in BALB/c mouse at 10 mg/kg, iv measured after 24 hrs by LC/MS analysis. The gist of the method:
as §1

Data set [4] in a line: Cmax in BALB/c mouse at 10 mg/kg, ip measured after 24 hrs by LC/MS analysis. Further details: dose 10 mg/kg, time 24 hrs, route ip. Put shortly: as §1
Data set [5] can be described thus: Tmax in BALB/c mouse at 10 mg/kg, po measured after 24 hrs by LC/MS analysis. The gist of the method:
as §1

A short description of data set [6]: AUC in BALB/c mouse at 10 mg/kg, po measured after 24 hrs by LC/MS analysis. Details: time 24 hrs, dose 10 mg/kg, route po. Put shortly: as §1
Data set [7] can be described thus: AUC in BALB/c mouse at 10 mg/kg, ip measured after 24 hrs by LC/MS analysis. Details: dose 10 mg/kg, time 24 hrs, route ip. The gist of the method:
as §1

Data set [8] in a line: Cmax in BALB/c mouse at 10 mg/kg, po measured after 24 hrs by LC/MS analysis. Further details: dose 10 mg/kg, time 24 hrs, route po. The gist of the method:
as §1

As for `CN(C)c1ccc2cc(-c3cc(Cl)cc(Cl)c3)c(N)nc2c1`, the AUC in data set [1] turned out to be 3.91 µM·h. This compound also came in with a maximum concentration (Cmax) in data set [2] of 741 nM. Further, in data set [3], the Vd came to 25.9 L/kg.

With `CN(C)c1ccc2cc(-c3cn(C)c4ccccc34)c(N)nc2c1`, the Cmax in data set [4] stood at 3170 nM; in data set [2], 2840 nM; in data set [8], 1000 nM. In addition, the exposure (AUC) came to 5.95 µM·h in data set [1], 0.921 µM·h in data set [6] and 3.81 µM·h in data set [7]. In addition, the time of peak concentration (Tmax) in data set [5] turned out to be 6 min. Moreover, the Vd in data set [3] was 9.88 L/kg.
